Laboratory results as given in ChEMBL document CHEMBL5696442, “Discovery of type II inhibitors of TGFβ-activated kinase 1 (TAK1) and mitogen-activated protein kinase kinase kinase kinase 2 (MAP4K2)” (J Med Chem, 2015).
Calls of active or inactive are those of the source. The calls are words filed in the database; no cut-off is given here.

How the values were obtained:
Type in all cases: cell-based
[1] = target: Serine/threonine-protein kinase mTOR (Homo sapiens) (UniProt P42345); assay: Inhibition of FRAP ATP labeling site in human Huh-7 cells at 1 uM by KiNativ Profiling analysis relative to control
[2] = target: Cyclin-dependent kinase 10 (Homo sapiens) (UniProt Q15131); assay: Inhibition of CDK10 Lys2 labeling site in human A-375 cells at 0.05 uM by KiNativ Profiling analysis relative to control
Cyclin-dependent kinase 10 (Homo sapiens), sequence (Q15131 whole entry): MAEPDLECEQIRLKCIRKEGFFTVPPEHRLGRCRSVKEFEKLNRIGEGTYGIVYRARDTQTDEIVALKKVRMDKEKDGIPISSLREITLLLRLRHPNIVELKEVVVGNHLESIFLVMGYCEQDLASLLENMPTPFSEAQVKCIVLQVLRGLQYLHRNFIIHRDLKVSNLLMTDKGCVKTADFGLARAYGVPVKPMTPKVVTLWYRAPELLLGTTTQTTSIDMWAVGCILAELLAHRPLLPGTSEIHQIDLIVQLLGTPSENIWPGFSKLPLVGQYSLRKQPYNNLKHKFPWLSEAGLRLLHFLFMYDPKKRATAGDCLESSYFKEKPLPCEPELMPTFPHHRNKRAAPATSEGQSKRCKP

[3] = target: 5'-AMP-activated protein kinase catalytic subunit alpha-2 (Homo sapiens) (UniProt P54646); assay: Inhibition of AMPKa2 Lys1 labeling site in human A-375 cells at 0.05 uM by KiNativ Profiling analysis relative to control
5'-AMP-activated protein kinase catalytic subunit alpha-2 (Homo sapiens), sequence (P54646 whole entry, looked up): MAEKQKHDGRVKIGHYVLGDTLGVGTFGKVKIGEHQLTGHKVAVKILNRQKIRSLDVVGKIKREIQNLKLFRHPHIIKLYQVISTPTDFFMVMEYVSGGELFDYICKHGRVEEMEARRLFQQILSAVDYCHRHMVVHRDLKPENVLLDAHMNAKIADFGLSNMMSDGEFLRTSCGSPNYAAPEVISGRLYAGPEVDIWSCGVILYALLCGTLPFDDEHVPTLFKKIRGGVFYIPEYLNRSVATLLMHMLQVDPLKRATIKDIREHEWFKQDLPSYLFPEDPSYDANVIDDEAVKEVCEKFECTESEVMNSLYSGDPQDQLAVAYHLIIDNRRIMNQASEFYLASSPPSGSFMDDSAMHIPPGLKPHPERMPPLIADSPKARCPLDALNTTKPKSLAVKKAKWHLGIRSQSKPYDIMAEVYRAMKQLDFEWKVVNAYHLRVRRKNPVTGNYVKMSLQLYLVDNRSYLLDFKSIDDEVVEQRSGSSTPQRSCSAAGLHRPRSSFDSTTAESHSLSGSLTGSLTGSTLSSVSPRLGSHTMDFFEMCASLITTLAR

[4] = target: T1, Serine/threonine-protein kinase Chk1 (Homo sapiens) (UniProt O14757); assay: Inhibition of CHK1 Lys2 labeling site harbouring DIKPENLLLDER in human A-375 cells at 0.05 uM by KiNativ Profiling analysis relative to control
T1 sequence (whole entry): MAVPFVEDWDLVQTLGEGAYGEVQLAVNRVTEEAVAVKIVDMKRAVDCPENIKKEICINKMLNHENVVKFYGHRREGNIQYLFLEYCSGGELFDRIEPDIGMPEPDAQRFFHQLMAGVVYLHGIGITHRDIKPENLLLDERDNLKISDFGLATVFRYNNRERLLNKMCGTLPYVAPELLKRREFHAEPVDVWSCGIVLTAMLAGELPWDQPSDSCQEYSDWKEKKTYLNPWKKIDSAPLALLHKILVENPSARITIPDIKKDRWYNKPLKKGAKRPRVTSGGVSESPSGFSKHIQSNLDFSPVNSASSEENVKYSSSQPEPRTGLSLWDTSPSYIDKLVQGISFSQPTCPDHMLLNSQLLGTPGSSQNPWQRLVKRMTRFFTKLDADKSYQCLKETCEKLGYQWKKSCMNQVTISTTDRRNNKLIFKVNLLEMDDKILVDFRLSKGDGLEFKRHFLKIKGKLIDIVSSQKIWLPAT

[5] = target: Ribosomal protein S6 kinase alpha-2 (Homo sapiens) (UniProt Q15349); assay: Inhibition of RSK3 Protein Kinase Domain in human A-375 cells at 0.5 uM by KiNativ Profiling analysis relative to control
Ribosomal protein S6 kinase alpha-2 (Homo sapiens), sequence (Q15349 whole entry, the tested form may be a part): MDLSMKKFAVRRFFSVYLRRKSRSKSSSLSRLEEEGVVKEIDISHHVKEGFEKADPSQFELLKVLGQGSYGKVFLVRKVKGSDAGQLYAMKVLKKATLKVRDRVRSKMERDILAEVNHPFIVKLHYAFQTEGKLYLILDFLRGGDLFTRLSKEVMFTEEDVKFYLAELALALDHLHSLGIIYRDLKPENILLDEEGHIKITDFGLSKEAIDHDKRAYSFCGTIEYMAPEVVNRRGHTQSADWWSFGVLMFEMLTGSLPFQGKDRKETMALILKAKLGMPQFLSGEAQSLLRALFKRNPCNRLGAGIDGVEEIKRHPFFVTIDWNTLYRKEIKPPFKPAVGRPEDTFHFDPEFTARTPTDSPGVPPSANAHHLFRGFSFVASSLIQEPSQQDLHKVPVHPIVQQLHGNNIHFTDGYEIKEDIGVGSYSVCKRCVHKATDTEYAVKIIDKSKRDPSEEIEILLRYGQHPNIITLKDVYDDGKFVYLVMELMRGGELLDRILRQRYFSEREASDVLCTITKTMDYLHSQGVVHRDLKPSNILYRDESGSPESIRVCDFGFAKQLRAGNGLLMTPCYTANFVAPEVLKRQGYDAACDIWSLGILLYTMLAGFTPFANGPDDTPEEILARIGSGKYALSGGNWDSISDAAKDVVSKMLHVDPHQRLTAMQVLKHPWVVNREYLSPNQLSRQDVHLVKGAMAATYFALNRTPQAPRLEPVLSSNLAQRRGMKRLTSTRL
Summary of the method: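 Live A375 melanoma cells treated with compound at 5 or 0.5 μM, then lysed. Lysate kinases were labeled with a lysine-reactive ATP or ADP-biotin probe. Inhibition was read as protection of labeling sites from the probe.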

[6] = target: T2, Serine/threonine-protein kinase LATS2 (Homo sapiens) (UniProt Q9NRM7); assay: Inhibition of LATS2 Lys2 labeling site in human A-375 cells at 0.05 uM by KiNativ Profiling analysis relative to control
T2 sequence (whole entry): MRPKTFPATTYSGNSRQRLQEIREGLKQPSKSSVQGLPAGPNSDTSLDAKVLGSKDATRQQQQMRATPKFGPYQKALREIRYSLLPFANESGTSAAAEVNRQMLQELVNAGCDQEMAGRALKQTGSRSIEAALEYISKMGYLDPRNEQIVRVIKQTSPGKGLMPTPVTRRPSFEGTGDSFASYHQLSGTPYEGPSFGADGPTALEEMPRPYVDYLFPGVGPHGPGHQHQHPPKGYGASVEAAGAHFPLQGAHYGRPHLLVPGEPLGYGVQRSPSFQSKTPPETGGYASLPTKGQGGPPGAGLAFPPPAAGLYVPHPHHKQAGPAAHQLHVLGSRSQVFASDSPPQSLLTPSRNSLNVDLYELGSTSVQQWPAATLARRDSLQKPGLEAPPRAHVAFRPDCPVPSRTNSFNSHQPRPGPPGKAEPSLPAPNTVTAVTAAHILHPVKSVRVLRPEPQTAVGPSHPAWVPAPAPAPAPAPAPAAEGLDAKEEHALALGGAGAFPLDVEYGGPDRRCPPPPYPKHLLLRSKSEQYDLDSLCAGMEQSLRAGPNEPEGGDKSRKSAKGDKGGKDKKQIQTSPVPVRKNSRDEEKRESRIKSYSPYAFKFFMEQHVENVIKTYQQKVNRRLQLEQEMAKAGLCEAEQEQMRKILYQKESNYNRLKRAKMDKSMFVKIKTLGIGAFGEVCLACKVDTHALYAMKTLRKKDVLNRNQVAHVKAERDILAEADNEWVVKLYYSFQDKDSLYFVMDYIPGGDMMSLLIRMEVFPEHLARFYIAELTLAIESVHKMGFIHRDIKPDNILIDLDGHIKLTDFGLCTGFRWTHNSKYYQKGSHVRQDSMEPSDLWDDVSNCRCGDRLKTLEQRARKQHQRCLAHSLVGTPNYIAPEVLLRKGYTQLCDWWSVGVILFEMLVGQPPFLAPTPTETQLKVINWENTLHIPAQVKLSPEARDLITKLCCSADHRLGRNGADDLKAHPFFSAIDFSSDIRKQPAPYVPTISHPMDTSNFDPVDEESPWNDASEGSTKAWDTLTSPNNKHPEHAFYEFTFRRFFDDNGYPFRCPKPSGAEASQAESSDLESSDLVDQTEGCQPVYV

[7] = target: Serine/threonine-protein kinase WNK3 (Homo sapiens) (UniProt Q9BYP7); assay: Inhibition of Wnk3 Lys2 labeling site in human A-375 cells at 0.05 uM by KiNativ Profiling analysis relative to control
Serine/threonine-protein kinase WNK3 (Homo sapiens), sequence (Q9BYP7 whole entry): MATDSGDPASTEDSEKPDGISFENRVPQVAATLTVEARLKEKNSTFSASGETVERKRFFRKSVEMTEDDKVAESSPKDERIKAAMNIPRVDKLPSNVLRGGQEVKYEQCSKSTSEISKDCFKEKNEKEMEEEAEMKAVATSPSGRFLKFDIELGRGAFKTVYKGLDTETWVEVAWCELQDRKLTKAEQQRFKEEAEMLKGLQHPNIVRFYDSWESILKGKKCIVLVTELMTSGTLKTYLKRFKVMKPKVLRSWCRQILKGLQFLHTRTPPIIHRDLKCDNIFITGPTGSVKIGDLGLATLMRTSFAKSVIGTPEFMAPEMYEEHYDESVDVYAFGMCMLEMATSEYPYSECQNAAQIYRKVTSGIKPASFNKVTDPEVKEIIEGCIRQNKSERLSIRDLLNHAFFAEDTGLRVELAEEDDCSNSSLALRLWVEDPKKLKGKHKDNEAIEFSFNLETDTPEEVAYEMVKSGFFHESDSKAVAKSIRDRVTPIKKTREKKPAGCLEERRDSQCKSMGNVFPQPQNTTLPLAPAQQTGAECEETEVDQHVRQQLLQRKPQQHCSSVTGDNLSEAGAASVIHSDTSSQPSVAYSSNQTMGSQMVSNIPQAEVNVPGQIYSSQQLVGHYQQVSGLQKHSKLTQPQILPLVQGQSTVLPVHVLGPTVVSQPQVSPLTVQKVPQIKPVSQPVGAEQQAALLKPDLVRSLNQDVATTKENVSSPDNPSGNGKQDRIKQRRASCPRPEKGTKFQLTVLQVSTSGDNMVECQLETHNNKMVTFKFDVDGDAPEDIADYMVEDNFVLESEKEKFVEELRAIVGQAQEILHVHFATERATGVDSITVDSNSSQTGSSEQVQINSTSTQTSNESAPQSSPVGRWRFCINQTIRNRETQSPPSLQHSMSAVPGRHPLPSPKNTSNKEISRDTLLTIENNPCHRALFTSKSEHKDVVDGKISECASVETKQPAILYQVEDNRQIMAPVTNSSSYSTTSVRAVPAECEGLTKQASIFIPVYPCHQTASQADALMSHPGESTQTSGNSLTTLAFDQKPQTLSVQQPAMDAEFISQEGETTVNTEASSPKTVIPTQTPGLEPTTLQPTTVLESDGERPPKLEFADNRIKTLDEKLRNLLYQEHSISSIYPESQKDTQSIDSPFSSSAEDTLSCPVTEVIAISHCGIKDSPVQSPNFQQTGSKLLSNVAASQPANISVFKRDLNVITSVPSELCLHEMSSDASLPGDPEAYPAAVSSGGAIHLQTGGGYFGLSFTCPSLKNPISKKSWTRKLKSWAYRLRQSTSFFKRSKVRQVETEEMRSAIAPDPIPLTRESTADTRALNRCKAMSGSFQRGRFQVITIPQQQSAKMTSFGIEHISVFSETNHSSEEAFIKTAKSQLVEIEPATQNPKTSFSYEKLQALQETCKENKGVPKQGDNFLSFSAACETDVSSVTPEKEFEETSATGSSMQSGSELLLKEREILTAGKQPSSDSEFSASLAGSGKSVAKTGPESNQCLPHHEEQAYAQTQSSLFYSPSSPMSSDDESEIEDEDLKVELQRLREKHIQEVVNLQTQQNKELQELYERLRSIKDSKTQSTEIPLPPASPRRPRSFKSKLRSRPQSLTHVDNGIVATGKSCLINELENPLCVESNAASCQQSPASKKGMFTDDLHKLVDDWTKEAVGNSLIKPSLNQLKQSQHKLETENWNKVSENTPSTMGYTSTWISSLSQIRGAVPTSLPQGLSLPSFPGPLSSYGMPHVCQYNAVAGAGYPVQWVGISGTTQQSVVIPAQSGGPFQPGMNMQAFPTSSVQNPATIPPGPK

[8] = target: Serine/threonine-protein kinase 26 (Homo sapiens) (UniProt Q9P289); assay: Inhibition of MST4 ACT labeling site in human A-375 cells at 5 uM by KiNativ Profiling analysis relative to control
Serine/threonine-protein kinase 26 (Homo sapiens), sequence (Q9P289 2-416 limits assumed): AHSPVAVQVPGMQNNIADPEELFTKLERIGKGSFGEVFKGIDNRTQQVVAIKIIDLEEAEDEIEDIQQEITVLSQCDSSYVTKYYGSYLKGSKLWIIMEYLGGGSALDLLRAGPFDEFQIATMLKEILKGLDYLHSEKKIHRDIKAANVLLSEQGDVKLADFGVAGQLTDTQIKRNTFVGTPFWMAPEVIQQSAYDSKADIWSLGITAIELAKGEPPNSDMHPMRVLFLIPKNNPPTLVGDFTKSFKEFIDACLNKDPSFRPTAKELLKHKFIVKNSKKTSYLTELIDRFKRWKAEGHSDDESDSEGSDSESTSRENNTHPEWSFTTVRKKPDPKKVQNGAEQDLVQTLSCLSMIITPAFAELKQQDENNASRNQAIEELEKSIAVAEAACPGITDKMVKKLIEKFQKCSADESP

[9] = target: T3, Phosphatidylinositol 5-phosphate 4-kinase type-2 gamma (Homo sapiens) (UniProt Q8TBX8); assay: Inhibition of PIP4K2C ATP labeling site harbouring VKELPTLK in human A-375 cells at 0.5 uM by KiNativ Profiling analysis relative to control
T3 sequence (whole entry): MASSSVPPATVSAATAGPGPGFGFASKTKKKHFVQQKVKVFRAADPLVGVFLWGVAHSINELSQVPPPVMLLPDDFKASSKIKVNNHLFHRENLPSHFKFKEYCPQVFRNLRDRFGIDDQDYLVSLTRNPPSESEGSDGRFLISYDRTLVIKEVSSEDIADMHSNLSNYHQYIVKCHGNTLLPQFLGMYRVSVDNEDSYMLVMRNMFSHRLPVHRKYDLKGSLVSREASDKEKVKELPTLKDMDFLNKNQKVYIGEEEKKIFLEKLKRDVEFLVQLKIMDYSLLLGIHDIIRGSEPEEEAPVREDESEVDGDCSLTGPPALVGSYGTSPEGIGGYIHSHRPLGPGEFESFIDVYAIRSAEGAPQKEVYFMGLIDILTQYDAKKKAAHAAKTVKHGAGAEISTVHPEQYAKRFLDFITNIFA
Summary of the method: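 Live A375 melanoma cells were treated with compound at 5 or 0.5 μM, then lysed. Lysates were labeled with a lysine-reactive ATP or ADP-biotin probe. Read-out was the compound's protection of kinase labeling sites from probe labeling (KiNativ).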

| SMILES | inhibition [1] | inhibition [2] | inhibition [3] | inhibition [4] | inhibition [5] | inhibition [6] | inhibition [7] | inhibition [8] | inhibition [9] |
| --- | --- | --- | --- | --- | --- | --- | --- | --- | --- |
| CNc1cc(Oc2cc(C(=O)Nc3cc(N4CCN(C)CC4)cc(C(F)(F)F)c3)ccc2C)ncn1 | 26.5% |  |  |  |  |  |  |  |  |
| CCN1CCN(Cc2ccc(NC(=O)c3ccc(C)c(/C=C/c4cnc5[nH]ccc5c4OC)c3)cc2C(F)(F)F)CC1 |  | 30.7% | 7.4% | 8.3% | 3.2% | -3.3% | 7.1% | 13.7% | 9.2% |
| CCN1CCN(Cc2ccc(NC(=O)c3ccc(C)c(Oc4ccnc5[nH]ccc45)c3)cc2C(F)(F)F)CC1 | inactive | 7.8% | 13.4% | 49.4% | 0.9% | 14.3% | -3.5% | 35.1% | -1.8% |
